High-throughput results as filed in PubChem.
Rows were chosen to be rich in hits. Some 4.9% of all compounds tested hit in one or more screens of this group.
STAT1 inh-1 – STAT1 signaling inhibitors, primary screen, cell-based, HTS, luciferase reporter. NIH 3T3 STAT1-luciferase reporter, IFN-gamma, luminescence. inhibition, % at 5.5 µM. 0.35% of 200,000 active. AID 920, 2007;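 active = inhibition above a set limit, the mean inhibition across all tested compounds plus 3 SD, cut at about 34% in these data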;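 also: 0% = IFN-gamma with DMSO and 100% = IFN-gamma with 300 µM nifuroxazide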
APP 5'UTR act – activators of APP 5'UTR luciferase reporter, primary screen, SH-SY5Y cells; SH-SY5Y APP 5'UTR luciferase reporter, luminescence; zero percent = DMSO vehicle wells; activation, % at 2 µM; 1% of 190,000 active;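 active = activation above a set limit, based on mean plus 3 SD of controls, cut at about 140% in these data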
STAT3 activator – IL-6 driven STAT3 reporter potentiators, primary screen, U3A cells, luciferase, luminescence, MLSCN library; IL-6 STAT3-luciferase reporter; 100% = signal with IL-6 EC80 alone; activation (% of control), % at 5.6 µM; 0.91% of 190,000 active; AID 871, 2007;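 active = activation above the screen-wide mean of compound activation plus 3 SD, cut at about 130% in these data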;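 also: 0% = background luminescence of wells with medium and substrate only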
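Material: human U3A cells carrying STAT3-luciferase construct. Measured by: reporter luminescence signal. Timing: compound 1 h, then IL-6 6 h at 37 °C.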
STAT3 inh – IL-6 driven STAT3 reporter inhibitors, primary screen, U3A cells, luciferase, luminescence, MLSCN library | IL-6 STAT3-luciferase reporter; host cell line lacks STAT1 | inhibition, % at 5.5 µM | 0.89% of 190,000 active | AID 862, 2007;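 active = inhibition above the mean inhibition across all screened compounds plus 3 SD, cut at about 44% in these data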;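 also: 0% = DMSO only wells and 100% = 100 µM nifuroxazide control wells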
STAT1 activator – STAT1 signaling activators, primary screen, cell-based, HTS, luciferase reporter; activation (% of control), % at 5.5 µM; AID 932, 2007; NIH 3T3 STAT1-luciferase reporter, IFN-gamma, luminescence; 100% = IFN-gamma alone, no compound; 2.6% of 200,000 active;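 active = activation above the screen-wide mean activation plus 3 SD, cut at about 130% in these data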;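 also: raw ratio to IFN-gamma control signal so 100% means no change and 0% no light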
NF-kB neuron act – activators of NF-kB expression in neurons, primary screen, cell-based, HTS; human neuronal cells, NF-kB reporter expression; stronger effect = higher value; fold change at 12.5 µM; 1.6% of 190,000 active; in the data active = fold change above about 3.3
STAT1 inh-2 – STAT1 signaling inhibitors, confirmation, cell-based, HTS, luciferase reporter; AID 1263, 2008; 55% of 200 active; NIH 3T3 STAT1-luciferase reporter, IFN-gamma, luminescence; shares compounds with STAT1 inh-1; inhibition, % at 5.5 µM;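 active = triplicate mean inhibition exceeding the hit cutoff computed for the primary STAT1 screen, cut at about 35% in these data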;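 also: 0% = DMSO with IFN-gamma and 100% = 300 µM nifuroxazide with IFN-gamma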
NFkB inh STAT1ct – NF-kB reporter inhibitors, TNF-alpha stimulated, counter-screen for STAT1 inhibitor project, cell-based, HEK293T, luciferase luminescence | TNF-alpha induced | shares compounds with STAT1 inh-1 | AID 1303, 2008 | 30% of 200 active | inhibition, % at 5.7 µM;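 active = inhibition above the mean of solvent-only control wells plus 3 SD of those wells, cut at about 15% in these data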;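 also: 0% = DMSO with TNF-alpha and 100% = MG-132 control with TNF-alpha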
STAT3 inh 2 – STAT3 reporter inhibition by STAT1 hits, counter-screen for STAT1 inhibitor project, U3A cells, luciferase, luminescence, triplicate; shares compounds with STAT1 inh-1; IL-6 STAT3 luciferase reporter; cells lacking STAT1; inhibition, % at 5.7 µM; 20% of 200 active; AID 1310, 2008;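 active = inhibition above the mean of solvent-only control wells plus 3 SD, set per campaign, cut at about 25% in these data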;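 also: 0% = IL-6 plus DMSO and 100% = IL-6 plus nifuroxazide control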
* marks the source's active call; other numbers are inactive results; / = no result given.

SMILES	STAT1 inh-1	APP 5'UTR act	STAT3 activator	STAT3 inh	STAT1 activator	NF-kB neuron act	STAT1 inh-2	NFkB inh STAT1ct	STAT3 inh 2
COc1ccccc1-c1cc(C(F)(F)F)nc(S(C)(=O)=O)n1	39.9*	-3.5	89.9	9.5	63.1	0.87	43.8*	-8.2	-33.5
O=C(Nc1ccccc1C(=O)O)c1ccc(Br)c(S(=O)(=O)NCc2ccccc2)c1	50.6*	-8.5	98.8	7.1	52.5	1.03	29.1	5.1	3.2
O=C(N/N=C/c1ccncc1)c1nn(Cc2ccccc2)c(=O)c2ccccc12	39.3*	-3.9	93.0	15.6	62.8	1.09	22.6	-7.6	8.2
O=C(/C=C/c1ccccc1)c1ccccc1	-12.8	10.9	103.2	-1.2	111.6	1.52	/	/	/
COc1ccc(N/N=C(\C#N)C(=N)SCc2ccccc2)cc1	36.8*	-13.9	97.8	7.5	65.5	1.3	24.5	58.7*	-14.9
Fc1ccc(-c2cnn3c(-c4cccs4)ccnc23)cc1	35.0*	220.0*	85.1	26.5	67.4	6.73*	-89.0	21.8*	-53.2
CCOc1ccc(Nc2cc(C)nc(N3CCOCC3)n2)cc1	-9.8	1.2	99.8	3.1	109.0	1.3	/	/	/
CCC(Sc1ncnc2c1nnn2-c1ccc(F)cc1)C(=O)OC (configuration not stated)	-18.6	8.9	96.9	4.4	116.8	2.12	/	/	/
CC1CCCCC12NC(=O)N(CC(=O)Nc1ccc(N3CCOCC3)cc1)C2=O (configuration not stated)	-5.0	6.2	98.2	1.5	104.6	1.14	/	/	/
Cc1nc(C/C(=N\N)c2ccc(O)cc2O)cs1	0.8	14.7	108.9	-10.3	99.9	1.11	/	/	/
Cc1cc(C(=O)COC(=O)CNC(=O)c2ccccc2)c(C)n1CC1CCCO1 (configuration not stated)	36.7*	-1.0	79.3	28.3	65.2	0.59	-49.4	-2.7	-15.4
Cc1ccc(-c2nnc(-c3ccncc3)n2-c2ccc(C)cc2)cc1	-7.5	3.9	106.0	0.7	106.8	1.21	/	/	/
Brc1ccc(-c2noc(COc3ccc4c(c3)CCC4)n2)o1	4.8	4.1	106.0	-7.1	96.3	1.16	/	/	/
Nc1ccn(Cc2ccccc2)n1	0.5	4.7	98.2	6.4	98.1	1.36	/	/	/
Cn1cc(CNCc2cn[nH]c2-c2ccc(F)cc2)c(-c2ccc3c(c2)OCCO3)n1	7.5	15.4	94.2	12.2	92.9	1.18	/	/	/
O=C1CN(C(=O)COc2ccc(Br)cc2Br)c2ccccc2N1	0.0	0.1	84.3	23.8	98.0	1.29	/	/	/
CCc1cccc2c(C(=O)COC(=O)/C=C/c3ccccc3OC)c[nH]c12	1.7	8.0	94.5	1.6	98.5	0.99	/	/	/
Cc1cccc(N(Cc2ccccc2)C(=O)CCl)c1	35.4*	-22.1	72.2	37.0	66.9	0.12	29.4	12.5	28.6*
CCC(CO)n1c(=S)[nH]c2cc(OC)c(OC)cc2c1=O (configuration not stated)	0.4	-4.2	98.4	3.5	98.5	0.97	/	/	/
CC1C(=O)NN=C1C(=O)N/N=C\C(Br)=C\c1ccccc1 (configuration not stated)	81.3*	126.7	91.9	16.6	24.1	3.09	40.5*	2.9	-22.8
CN(C)c1ccc(NC(=O)C(=O)NCCOc2ccccc2)cc1	-13.9	-15.5	102.8	-0.9	111.2	1.32	/	/	/
O=C(COc1cccnc1[N+](=O)[O-])Nc1ccc2c(c1)OC(F)(F)O2	1.1	-9.4	78.2	25.5	99.1	1.3	/	/	/
Cc1nc2ncccn2c1-c1csc(Nc2ccc(O)cc2)n1	45.1*	-12.8	77.3	30.3	57.1	2.75	42.5*	8.7	32.4*
COc1ccc(/C=N/Nc2ccc(C(=O)O)cc2)cc1Br	61.4*	132.6	66.2	41.8	42.0	2.73	-56.2	48.6*	-136.7
CCOC(=O)c1ccc(N/C=C2/CCCC(C)C2=O)cc1 (configuration not stated)	-25.2	15.7	95.2	5.6	115.0	2.48	/	/	/
SMILES	STAT1 inh-1	APP 5'UTR act	STAT3 activator	STAT3 inh	STAT1 activator	NF-kB neuron act	STAT1 inh-2	NFkB inh STAT1ct	STAT3 inh 2
Cc1ccc(CN(c2ccc(C(=O)NCC3CCCO3)cc2)S(C)(=O)=O)cc1 (configuration not stated)	6.7	5.4	96.7	5.3	92.5	1.09	/	/	/
CCOC(=O)CCS(=O)(=O)c1nc(-c2ccccc2)cc(C(F)(F)F)n1	39.5*	-30.5	96.1	8.3	63.5	0.93	45.1*	-0.3	0.0
C=CCOC(=O)C1=C[C@H](c2ccc(Br)cc2)[C@@H](CCCO)[C@H](OCC)O1	38.4*	-6.0	/	/	65.4	0.84	20.8	-6.6	0.5
COc1ccc2c(c1OC)C(=O)N1c3ccccc3C(=O)N(c3ccccc3F)C21 (configuration not stated)	48.4*	-40.5	85.4	23.3	55.3	0.38	41.0*	-11.6	30.0*
O=C(Nc1ccccc1C(=O)NCc1ccccc1)c1ccccc1Br	-0.1	20.4	103.1	-0.4	100.1	0.78	/	/	/
CCn1c(O)c(/C=N/NC(=O)c2ccncc2)c(=O)n(CC)c1=S	61.1*	15.9	95.3	7.8	45.4	1.11	60.0*	1.3	-46.4
Cc1ccc(S(=O)(=O)N2CCN(C(C(=O)Nc3ccc(F)cc3)c3ccccc3)CC2)cc1 (configuration not stated)	43.0*	17.5	106.1	-7.6	60.9	1.09	46.8*	-5.4	-26.7
Cc1cc(NC(=O)CCCS(=O)(=O)c2nc(-c3cccs3)cc(C(F)(F)F)n2)no1	47.2*	-23.4	89.8	15.5	57.2	0.66	47.5*	-4.8	2.8
COc1ccc(-n2c(-c3ccc(Br)cc3)c[n+]3c2CCCCC3)cc1	39.5*	0.1	78.2	27.3	62.2	0.75	31.8	-4.8	21.8
CS(=O)(=O)c1nc(-c2ccc(F)cc2)cc(C(F)(F)F)n1	44.5*	-29.9	89.0	20.2	58.1	1.22	38.6*	-12.1	-13.9
